From ChEMBL document CHEMBL5678802, “Small-molecule p21-activated kinase inhibitor PF-3758309 is a potent inhibitor of oncogenic signaling and tumor growth” (Proc Natl Acad Sci U S A, 2010)

Legend:
[1] = Antiproliferative activity against human Panc 05.04 cells assessed as inhibition of cell proliferation incubated for 3 days by CellTiter-Glo Luminescent Cell Viability Assay; format: functional, cell-based; conditions: Panc 05.04, 72 h
Summary of the method: (§1)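 Cells of each line were plated in 384-well plates on day 1 and exposed to compound from day 2 for 3 days. On day 5 all medium was aspirated. Viable cell number was read by CellTiter-Glo luminescence, which quantifies cellular ATP.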

ZR-75-1 = assay: Antiproliferative activity against human ZR-75-1 cells assessed as inhibition of cell proliferation incubated for 3 days by CellTiter-Glo Luminescent Cell Viability Assay; format: functional, cell-based; conditions: ZR-75-1, 72 h; summary of the method: as §1
[2] = target: T1, Serine/threonine-protein kinase D1 (Homo sapiens, UniProt Q15139); assay: Inhibition of human PKCmu assessed as inhibition constant in presence of ATP
T1 sequence (Q15139 whole entry): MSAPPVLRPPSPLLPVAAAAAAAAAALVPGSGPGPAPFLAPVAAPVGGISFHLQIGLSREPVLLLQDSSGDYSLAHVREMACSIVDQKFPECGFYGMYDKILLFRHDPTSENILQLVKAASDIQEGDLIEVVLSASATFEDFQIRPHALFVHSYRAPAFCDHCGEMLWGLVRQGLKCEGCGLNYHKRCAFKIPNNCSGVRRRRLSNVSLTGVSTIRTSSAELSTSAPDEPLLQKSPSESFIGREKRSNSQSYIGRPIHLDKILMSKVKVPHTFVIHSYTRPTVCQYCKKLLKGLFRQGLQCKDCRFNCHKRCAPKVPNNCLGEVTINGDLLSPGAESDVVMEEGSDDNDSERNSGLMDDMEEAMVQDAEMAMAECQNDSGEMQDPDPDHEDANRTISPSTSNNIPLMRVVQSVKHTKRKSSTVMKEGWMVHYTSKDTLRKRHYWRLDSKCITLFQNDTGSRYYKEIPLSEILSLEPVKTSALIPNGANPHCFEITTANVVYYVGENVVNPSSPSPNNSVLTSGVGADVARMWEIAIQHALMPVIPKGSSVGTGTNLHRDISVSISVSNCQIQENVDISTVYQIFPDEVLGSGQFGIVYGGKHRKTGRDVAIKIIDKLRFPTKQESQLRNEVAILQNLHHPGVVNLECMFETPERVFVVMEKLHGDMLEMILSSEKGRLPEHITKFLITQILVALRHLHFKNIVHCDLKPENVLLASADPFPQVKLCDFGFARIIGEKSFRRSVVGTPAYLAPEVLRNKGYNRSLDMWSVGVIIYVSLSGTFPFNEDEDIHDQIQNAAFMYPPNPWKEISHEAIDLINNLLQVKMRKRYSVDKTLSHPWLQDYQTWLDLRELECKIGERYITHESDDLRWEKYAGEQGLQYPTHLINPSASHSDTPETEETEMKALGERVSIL

LS174T = assay: Antiproliferative activity against human LS174T cells assessed as inhibition of cell proliferation incubated for 3 days by CellTiter-Glo Luminescent Cell Viability Assay; format: functional, cell-based; conditions: 72 h
Summary of the method: (§2)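 Cancer cell lines seeded in 384-well plates on day 1; compound added on day 2 and left for 3 days. On day 5 all medium was aspirated, and viable cells were quantified by CellTiter-Glo luminescence, which measures cellular ATP. Dose-dependent effects on proliferation were determined.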

HCT-116 = assay: Antitumor activity against human HCT-116 cells xenografted in nude mouse assessed as tumor growth inhibition at 0.12 mg/kg administered via pump for 9 days relative to control; format: functional; conditions: HCT-116, 216 h, time 9 day, read-out: TGI
Calu-1 = assay: Antiproliferative activity against human Calu-1 cells assessed as inhibition of cell proliferation incubated for 3 days by CellTiter-Glo Luminescent Cell Viability Assay; format: functional, cell-based; conditions: Calu-1, 72 h; summary of the method: as §2
NCI-H716 = assay: Antiproliferative activity against human NCI-H716 cells assessed as inhibition of cell proliferation incubated for 3 days by CellTiter-Glo Luminescent Cell Viability Assay; format: functional, cell-based; conditions: NCI-H716, 72 h; summary of the method: as §1
HCC827 = assay: Inhibition of anchorage independent cell growth in human HCC827 cells incubated for 6 days by Alamar blue reagent based fluorescence plate reader analysis; format: functional; conditions: HCC827, 144 h
[3] = target: Serine/threonine-protein kinase PAK 4 (Homo sapiens, UniProt O96013); conditions: dose 50.0 µM
MDA-MB-157 = assay: Antiproliferative activity against human MDA-MB-157 cells assessed as inhibition of cell proliferation incubated for 3 days by CellTiter-Glo Luminescent Cell Viability Assay; format: functional, cell-based; conditions: MDA-MB-157, 72 h; summary of the method: as §2
[4] = target: T2, Receptor-type tyrosine-protein kinase FLT3 (Homo sapiens, UniProt P36888); assay: Inhibition of human FLT3 assessed as inhibition constant in presence of ATP
T2 sequence (P36888 whole entry): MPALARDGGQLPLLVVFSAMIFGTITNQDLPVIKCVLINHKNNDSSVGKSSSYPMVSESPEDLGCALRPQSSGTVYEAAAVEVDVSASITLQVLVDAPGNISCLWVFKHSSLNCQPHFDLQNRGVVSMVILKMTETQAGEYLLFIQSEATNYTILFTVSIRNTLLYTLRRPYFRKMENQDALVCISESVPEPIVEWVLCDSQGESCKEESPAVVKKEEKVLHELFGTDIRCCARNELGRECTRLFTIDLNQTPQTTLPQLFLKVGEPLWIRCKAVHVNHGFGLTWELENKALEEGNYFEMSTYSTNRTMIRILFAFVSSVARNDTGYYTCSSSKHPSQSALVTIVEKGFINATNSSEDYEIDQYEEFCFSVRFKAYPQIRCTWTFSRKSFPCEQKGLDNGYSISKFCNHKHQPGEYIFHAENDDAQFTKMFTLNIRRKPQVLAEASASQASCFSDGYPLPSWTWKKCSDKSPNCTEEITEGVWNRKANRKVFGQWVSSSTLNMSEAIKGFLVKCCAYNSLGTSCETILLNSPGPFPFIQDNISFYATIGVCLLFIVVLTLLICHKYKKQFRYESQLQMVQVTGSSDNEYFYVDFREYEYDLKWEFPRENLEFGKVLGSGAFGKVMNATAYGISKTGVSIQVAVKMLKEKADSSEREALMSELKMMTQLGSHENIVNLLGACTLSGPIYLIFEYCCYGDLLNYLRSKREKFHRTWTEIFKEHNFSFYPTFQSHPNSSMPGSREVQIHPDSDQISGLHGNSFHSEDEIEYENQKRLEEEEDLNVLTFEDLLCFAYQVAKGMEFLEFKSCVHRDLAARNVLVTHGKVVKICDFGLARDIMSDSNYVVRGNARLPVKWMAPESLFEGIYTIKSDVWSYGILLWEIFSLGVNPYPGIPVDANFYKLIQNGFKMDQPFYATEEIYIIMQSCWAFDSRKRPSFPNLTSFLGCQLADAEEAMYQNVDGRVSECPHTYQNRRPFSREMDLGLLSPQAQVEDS

SW-403 = assay: Antiproliferative activity against human SW403 cells assessed as inhibition of cell proliferation incubated for 3 days by CellTiter-Glo Luminescent Cell Viability Assay; format: functional, cell-based; conditions: SW-403, 72 h; summary of the method: as §1
HCC70 = assay: Antiproliferative activity against human HCC70 cells assessed as inhibition of cell proliferation incubated for 3 days by CellTiter-Glo Luminescent Cell Viability Assay; format: functional, cell-based; conditions: HCC70, 72 h; summary of the method: as §2

Chain of Serine/threonine-protein kinase PAK 4 (O96013 whole entry, looked up): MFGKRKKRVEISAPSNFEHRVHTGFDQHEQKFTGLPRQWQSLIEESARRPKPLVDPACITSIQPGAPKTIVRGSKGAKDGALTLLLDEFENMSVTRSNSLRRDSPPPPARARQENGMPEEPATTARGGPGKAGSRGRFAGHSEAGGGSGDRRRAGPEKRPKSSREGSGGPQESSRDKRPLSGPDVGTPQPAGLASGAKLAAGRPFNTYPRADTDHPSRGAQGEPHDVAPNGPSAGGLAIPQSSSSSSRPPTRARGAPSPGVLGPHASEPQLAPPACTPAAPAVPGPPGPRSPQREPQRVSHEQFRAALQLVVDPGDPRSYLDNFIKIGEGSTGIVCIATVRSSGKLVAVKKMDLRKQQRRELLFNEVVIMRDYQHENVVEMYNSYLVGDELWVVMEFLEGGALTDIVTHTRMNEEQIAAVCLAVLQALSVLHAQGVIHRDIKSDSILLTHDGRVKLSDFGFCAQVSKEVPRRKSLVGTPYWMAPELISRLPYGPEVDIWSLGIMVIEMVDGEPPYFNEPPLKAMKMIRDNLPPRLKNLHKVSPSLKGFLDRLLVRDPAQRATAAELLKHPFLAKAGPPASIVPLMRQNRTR

Ki [2]: 21 nM
IC50 (Calu-1): 167 nM
IC50 (NCI-H716): 11 nM
IC50 (HCC827): 2.18 nM
TdeltaS [3]: 6.7 kcal/mol
IC50 (MDA-MB-157): 145 nM
Ki [4]: 81 nM
IC50 (SW-403): 2.2 nM
Structure (SMILES): Cc1nc(Nc2n[nH]c3c2CN(C(=O)N[C@H](CN(C)C)c2ccccc2)C3(C)C)c2sccc2n1 [PF-03758309]
IC50 [1]: 51 nM
IC50 (ZR-75-1): 0.49 nM
IC50 (LS174T): 7.2 nM
inhibition in vivo at 0.12 mg/kg (HCT-116): 16%
IC50 (HCC70): 0.23 nM
